This note sets out measurements from ChEMBL document CHEMBL5137122, “The Natural Products Withaferin A and Withanone from the Medicinal Herb Withania somnifera Are Covalent Inhibitors of the SARS-CoV-2 Main Protease” (J Nat Prod, 2022).

The target of experiment [1] is Replicase polyprotein 1ab (Severe acute respiratory syndrome coronavirus 2) (UniProt P0DTD1). The experiment is described as follows: Inhibition of SARS-COV2 main protease mediated cytotoxicity against human A549 cells transfected with pCMV3-2019-nCoV-3CLpro plasmid assessed as increase in cell number measured at 48 hrs in presence of buthionine sulfoximine by Nucblue dye based microscopic analysis. In outline:
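Transfected A549 cells were pretreated with 500 µM buthionine sulfoximine. At 20 h post-transfection, compound or E64 (5 µM) was added with 1 mM BSO. After 48 h, cells were stained with NucBlue (Hoechst 33342), imaged and counted, with nontransfected cells handled identically.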

Experiment [2] shares this target. The experiment is described as follows: Inhibition of SARS-COV2 main protease mediated cytotoxicity against human HepG2 cells transfected with pCMV3-2019-nCoV-3CLpro plasmid assessed as increase in cell number at 5 uM measured at 48 hrs by Nucblue dye based microscopic analysis. In outline:
(§1)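 HepG2 or A549 cells (3×10^5) were lipofected 16 h after seeding with 3 µg pCMV3-2019-nCoV-3CLpro in serum-free DMEM for 8 h, then grown in complete medium for 12 h. Cells were trypsinised and 1×10^4 replated with hygromycin B (200 µg) plus compound or E64 (5 µM) for 48 h. NucBlue (Hoechst 33342) was added for 30 min at 37 °C, then imaging and hemocytometer counts against nontransfected cells.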

The target is the same in experiment [3]. The experiment in a line: Inhibition of SARS-COV2 main protease mediated cytotoxicity against human A549 cells transfected with pCMV3-2019-nCoV-3CLpro plasmid assessed as increase in cell number at 5 uM measured at 48 hrs by Nucblue dye based microscopic analysis. In outline:
as §1

Experiment [4] shares this target. The experiment in a line: Inhibition of SARS-COV2 main protease mediated cytotoxicity against human A549 cells transfected with pCMV3-2019-nCoV-3CLpro plasmid assessed as increase in cell number and measured at 48 hrs by calcien AM staining based microscopic analysis. In outline:
(§2)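 3-D organoid-like culture: pCMV3-2019-nCoV-3CLpro-transfected or nontransfected HepG2 or A549 cells (3000 cells/µL) were mixed 1:1 with growth factor-reduced Matrigel, with drug-containing medium added at the same time. Viable cells were imaged after calcein AM staining. Organoids were then melted on ice, pelleted, trypsinised and counted by hemocytometer.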

Experiment [5] addresses T1, Replicase polyprotein 1ab (Severe acute respiratory syndrome coronavirus 2, UniProt P0DTD1). The experiment in a line: Inhibition of recombinant SARS-COV2 main protease expressed in Escherichia coli Rosetta cells using DABCYL-KTSAVLQSGFRKME-EDANS as substrate pre-incubated for 60 mins followed by substarte addition measured at 30 min in presence of GSH by FRET-based assay. Put shortly:
(§3)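 FRET assay with purified E. coli-expressed MPro (0.5 µM) in 50 mM Tris pH 7.4 with 2 µM EDTA and no DTT. MPro was preincubated 60 min at 37 °C with a range of inhibitor concentrations, with 5 mM GSH added for line 12. IC50 came from initial rates.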

Experiment [6] concerns the target Replicase polyprotein 1ab (Severe acute respiratory syndrome coronavirus 2) (UniProt P0DTD1). The experiment in a line: Binding affinity to recombinant SARS-COV2 main protease expressed in Escherichia coli Rosetta cells at 2 uM measured after 16 hrs by LC-MS analysis based equilibrium dialysis method. In outline:
(§4)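 Purified His-GST-tagged MPro expressed in E. coli Rosetta and released with HRV3C protease. MPro (30 µg) in 50 mM potassium phosphate pH 7.5 with 2 µM compound was dialysed against the same solution without protein (3.5 kDa cutoff) for 16 h at room temperature. Drug in the dialysate was quantified by LC-MS or LC-MS/MS against a no-protein control. The dialyser contents were then denatured and drug re-measured.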
A general note: In equilibrium dialysis only unbound substance equilibrates across the membrane.

Experiment [7] shares this target. The experiment in a line: Inhibition of SARS-COV2 main protease mediated cytotoxicity against human A549 cells transfected with pCMV3-2019-nCoV-3CLpro plasmid assessed as GSH level measured at 48 hrs in presence of buthionine sulfoximine by Nucblue dye based microscopic analysis. The format is cell-based.
For experiment [8] the target is unchanged. The experiment in a line: Inhibition of SARS-COV2 main protease mediated cytotoxicity against human HepG2 cells transfected with pCMV3-2019-nCoV-3CLpro plasmid assessed as increase in cell number and measured at 48 hrs by calcien AM staining based microscopic analysis. Put shortly: as §2
The target of experiment [9] is T1, Replicase polyprotein 1ab. The experiment in a line: Inhibition of recombinant SARS-COV2 main protease expressed in Escherichia coli Rosetta cells using DABCYL-KTSAVLQSGFRKME-EDANS as substrate pre-incubated for 60 mins followed by substarte addition by FRET-based assay. In outline:
as §3

Experiment [10] has as its target Replicase polyprotein 1ab (Severe acute respiratory syndrome coronavirus 2) (UniProt P0DTD1). The experiment in a line: Inhibition of recombinant SARS-COV2 main protease expressed in Escherichia coli Rosetta cells at 0.5 uM using DABCYL-KTSAVLQSGFRKME-EDANS as substrate pre-incubated for 60 mins followed by substarte addition and measured at 30 min by FRET-based assay relative to control. Put shortly:
(§5)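 Time-course variant of the FRET assay: fixed inhibitor concentration with preincubation times varied (5–120 min, 37 °C) in 50 mM Tris pH 7.4 with 2 µM EDTA. Conditions were 0.5 µM MPro with 5 µM inhibitor, or 0.25 µM MPro with 0.5 µM inhibitor.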

The target is the same in experiment [11]. The experiment in a line: Inhibition of recombinant SARS-COV2 main protease expressed in Escherichia coli Rosetta cells at 5 uM using DABCYL-KTSAVLQSGFRKME-EDANS as substrate pre-incubated for 60 mins followed by substarte addition measured at 5 min by FRET-based assay relative to control. In outline: as §5
For experiment [12] the target is unchanged. The experiment in a line: Binding affinity to recombinant SARS-COV2 main protease expressed in Escherichia coli Rosetta cells at 2 uM measured after 16 hrs by LC-MSMS analysis based equilibrium dialysis method. In outline:
as §4

Calls of active or inactive are those of the source.

One may read the inhibition as the relative decrease from the control value, in per cent. Consider `CC(C)C[C@H](NC(=O)[C@H]1O[C@@H]1C(=O)O)C(=O)NCCCCN=C(N)N`, for which the inhibition result in experiment [1], in experiment [2] and in [3] was “Active” each time.

By IC50 is commonly meant the concentration that gives 50% inhibition. On to `CC1=C(CO)C(=O)O[C@@H]([C@@H](C)[C@H]2CC[C@H]3[C@@H]4C[C@H]5O[C@]56[C@@H](O)C=CC(=O)[C@]6(C)[C@H]4CC[C@]23C)C1` [WITHAFERIN A], for which the inhibition entry in experiment [1], in experiment [4], in experiment [2], in [3], in [7] and in [8] was “Active” in each case. In addition, the half-inhibitory concentration (IC50) in [5] was found to be 630 nM; in experiment [9] it was 540 nM. The result in experiment [6] was Active. For the same molecule, the inhibition in experiment [10] was 80%; in experiment [11], 100%.

Regarding `CC1=C(C)C(=O)O[C@@H]([C@@H](C)[C@@]2(O)CC[C@H]3[C@@H]4[C@@H]5O[C@@H]5[C@@]5(O)CC=CC(=O)[C@]5(C)[C@H]4CC[C@@]32C)C1` [WITHANONE], the outcome in experiment [12] was Active. The inhibition entry in [1], in experiment [4], in [2], in [3], in experiment [7] and in [8] was “Active” each time. Besides, the IC50 in [9] is 1800 nM.
